Screening results (PubChem)
An excerpt weighted towards active compounds, which were near 5.7% of everything screened.
Beta apoptosis – inhibitors of cytokine-induced beta cell apoptosis, primary screen, luminescence; INS-1E cytokine-induced death, ATP luminescence, 48 h; percent of positive-control rescue, neutral wells zero; protection from apoptosis, % (concentration not given with the values); actives 0.8% (n = 300,000);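 active = Every replicate reaches about 75%, or at least half do and their mean reaches it too, limit read from the data; inconclusive = At least half of replicates reach the limit but their mean does not; inactive = Under half of replicates reach the limit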;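 note: 0% = cytokine-treated negative control wells and 100% = positive control rescue; higher means more ATP so stronger rescue from cytokine killing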
Calb FLC – C. albicans growth inhibition with fluconazole, primary screen, CaCi-2 strain, Alamar Blue fluorescence; C. albicans CaCi-2 (fluconazole-resistant clinical isolate) + fluconazole, 48 h; growth inhibition, % (concentration not given with the values); actives 0.57% (n = 300,000); AID 1979, 2009;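 active = growth inhibition above about 58% in most replicates, limit read from the data, passing the limit was not always enough; inconclusive = exactly half the replicates above a set limit; inactive = most replicates below a set limit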;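 note: all wells also contain fluconazole at 8 µg/ml as a sub-toxic cotreatment; 0% = median of DMSO wells and 100% = median of geldanamycin control wells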
SKKanGAS inh – S. pyogenes SKKanGAS growth inhibitors in kanamycin, primary screen, streptokinase expression inhibitor project, SKKanGAS strain, BacTiter-Glo luminescence | 6 h | inhibition, % at 7.5 µM | actives 1.3% (n = 300,000);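 active = mean replicate score, as percent of positive control median, at least 50; inconclusive = mean below 50 but one replicate at or above 50; inactive = mean and every replicate below 50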;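 note: strain carries kanamycin resistance gene driven by streptokinase promoter and grows in 40 µg/ml kanamycin; loss of luminescence reflects streptokinase promoter inhibition or plain growth inhibition; 0% = median of DMSO wells and 100% = positive control at its reference dose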
T cruzi repl – inhibitors of intracellular T. cruzi growth, primary screen, luminescence, NIH3T3 host cells. T. cruzi beta-gal in NIH3T3, 90 h. inhibition, % (concentration not given with the values). actives 1.4% (n = 300,000);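 active = mean inhibition across valid replicates above about 55%, limit read from the data; inconclusive = mean below that limit but half or more replicates reach it; inactive = mean below it, under half of replicates reach it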;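 note: signal also drops with host cell toxicity which is not excluded here; 0% = plate median of DMSO wells and 100% = zero luminescence signal; higher percent means less beta-gal luminescence so fewer parasites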
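Assay system: NIH/3T3 host cells with β-galactosidase reporter T. cruzi; input: 5,000 host fibroblasts per well; compound: single 50 nL compound addition per well in DMSO; timing: ≥90 h infection period, 3 h prior cell attachment; measured by: GalScreen β-gal luminescence, detergent lysis, 60 min; evaluation: percent inhibition of parasite-derived β-gal signal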
Mdm2-MdmX inh – inhibitors of human Mdm2-MdmX association, primary screen, cell-based, luminescence, split luciferase, SaOS-2, uHTS | Protein Mdm4 (Homo sapiens) + E3 ubiquitin-protein ligase Mdm2 (Homo sapiens), … | SaOS-2 split-luciferase Mdm2/MdmX complementation | inhibition, % at 8 µM | actives 3% (n = 330,000) | AID 485346, 2010;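 active = inhibition of at least 50% at 8 µM in the primary screen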
CSC inhib – cancer stem cell viability inhibitors, primary screen, luminescence; cancer stem cell-like cells viability; inhibition, % at 7.5 µM; actives 1.1% (n = 300,000); in the data active = inhibition above about 75%; inconclusive = no clear call, values can overlap the other calls; tested in HMLE shEcad cells
Mdm2 MdmX conf – Mdm2-MdmX complex disruptors, retested hits, confirmation, luminescence, single concentration; shares compounds with Mdm2-MdmX inh; actives 55% (n = 10,000); AID 489028, 2010; Mdm2-MdmX binding, luminescent assay; inhibition, % at 8 µM; in the data active = inhibition above about 40%
Full FLuc ctr – full-length luciferase signal inhibition, confirmation, counter-screen for Mdm2/MdmX interaction inhibitor project, cell-based, single concentration, SaOS-2; shares compounds with Mdm2-MdmX inh; SaOS-2 full-length luciferase counterscreen, luminescence; inhibition, % at 8 µM; actives 77% (n = 6,200); AID 504607, 2011;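 active = mean inhibition at 8 µM reaching about 37%, which flags the compound as non-specific, limit read from the data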;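 note: p53-null SaOS-2 cells with luciferase driven by a doxycycline-inducible promoter; compound on cells about two nights before reading with doxycycline added after day one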
Starred values were filed as active, the others as inactive; u = inconclusive; x = not tested or not shown; ! = not active in a repeat.

SMILES	Beta apoptosis	Calb FLC	SKKanGAS inh	T cruzi repl	Mdm2-MdmX inh	CSC inhib	Mdm2 MdmX conf	Full FLuc ctr
CC(=O)Nc1ccc(S(=O)(=O)Nc2ccc(C)c([N+](=O)[O-])c2)cc1	2.9	-19.8	-3.5	-6.8	0.8	-9.9	x	x
O=C(CSc1nncn1-c1ccccc1)NC1CCCCC1	-4.2	17.2	0.0	-0.5	20.6	15.7	x	x
O=c1c(Cl)nc2cc(Cl)ccc2n1CCNc1ncc(C(F)(F)F)cc1Cl	2.3	-1.2	-1.4	17.2	96.8*	-1.4	43.4*	6.5
O=C(N=C1SC2CS(=O)(=O)CC2N1c1cccc(Cl)c1Cl)C1CC1 (stereo not drawn)	-2.1	-6.6	-2.1	1.5	31.2	-22.5	x	x
CCOc1ccc(C2C=C(c3ccc(C)cc3)Nc3nnnn32)cc1 (stereo not drawn)	-0.4	2.9	33.9	-14.1	50.1*	14.2	12.2	x
C=CS(=O)(=O)N(Cc1ccc(Cl)c(Cl)c1)C[C@@H](O)CO	x	x	x	x	81.0*	x	83.6*	55.0*
Cc1nnc2c3ccccc3c(-c3cccs3)nn12	-6.7	-25.3	13.4	11.3	54.1*	-5.2	35.3	53.4*
O=C(NC1CCCCC1)C(c1cccnc1)N(C(=O)CCl)c1cccc(Cl)c1 (stereo not drawn)	0.4	-2.2	2.3	31.5	100.2*	31.0	99.8*	52.7*
COC(=O)c1ccc2c(c1)sc(=NC(=O)CCS(=O)(=O)c1ccccc1)n2C	x	40.7	-6.6	9.3	51.0*	10.2	44.5*	77.2*
CC(=O)Nc1cccc(C(=O)/C=C/c2ccc(F)cc2)c1	3.6	u	-5.5	-30.3	73.0*	46.3	24.6	x
COc1cccc(CNC(=O)C2CCC(CNS(=O)(=O)c3cccc4cccnc34)CC2)c1 (stereo not drawn)	4.2	-20.5	-10.3	9.6	-0.9	1.0	x	x
CN(C)CCCN(C(=O)c1cc(Cl)sc1Cl)c1nc2cc3c(cc2s1)OCO3	-8.5	-0.3	0.3	30.9	53.9*	-1.8	21.6	x
COc1ccc(/C=C/C(=O)c2ccc3c(c2)OCO3)cc1OC	-10.0	x	x	x	19.9	18.8	x	x
COc1ccc(C(=O)N/N=C/c2cc(Br)ccc2O)cc1OC	103.6*	2.0	85.8*	55.9*	67.0*	36.4	64.2*	29.6
COc1cccc(Oc2nnnn2-c2ccccc2)c1	-4.5	-13.6	-7.9	16.8	-26.3	-11.6	x	x
Cc1ccc(/C=C/C(=O)c2ccccc(=O)c2O)c(C)c1	70.4	92.4*	58.5*	28.2	67.3*	2.5	60.9*	19.1
Cc1cc(OCC(=O)NNC(=O)c2cccs2)ccc1Br	3.8	29.8	-2.2	-8.9	10.4	x	x	x
NC(=O)c1cc2cc(Br)ccc2o/c1=N/NC(=O)c1cccc(F)c1	-0.6	6.5	4.4	2.3	26.8	-2.2	x	x
COc1cc(C(=O)OCC(=O)Nc2cc(C)on2)ccc1OCc1ccccc1Cl	-6.7	-0.3	13.2	7.2	13.2	8.7	x	x
COc1cccc(CNC(=O)CCC2CCCN(Cc3ccc4c(c3)CCO4)C2)c1 (stereo not drawn)	-8.4	-0.7	3.7	48.0	-5.6	-6.5	x	x
COc1cc(/C=N/O)ccc1OCc1ccc(Cl)cc1	1.4	u	-8.6	9.5	-186.2	5.6	x	x
O=C(CSc1nnc(-c2ccncc2)n1-c1ccccc1)NC1CC1	-3.7	-4.2	25.8	1.0	12.4	2.8	x	x
Cc1sc2nc(C3CC3)nc(SCC(=O)N3CCCc4ccccc43)c2c1C	5.6	6.0	-2.3	20.0	70.6*	42.0	23.2	x
Oc1c(N=NC(=S)Nc2ccccc2F)c2ccccc2n1Cc1ccccc1F	45.9	10.1	79.0*	88.5*	64.0*	x	48.1*	46.3*
CC(C)N(C(=O)CSc1nnc(CSc2ncccn2)n1C)C(C)C	-3.9	-17.0	x	-4.2	7.0	-9.4	x	x
SMILES	Beta apoptosis	Calb FLC	SKKanGAS inh	T cruzi repl	Mdm2-MdmX inh	CSC inhib	Mdm2 MdmX conf	Full FLuc ctr
COc1ccc(NC(=O)COC(=O)CO/N=C(\C)c2ccc3c(c2)OCO3)cc1S(N)(=O)=O	-2.8	x	x	x	-8.7	-14.9	x	x
CNC(=S)c1cc(C(C)(C)C)c(O)c(C(C)(C)C)c1	-7.4	3.2	-3.7	3.8	19.6	-25.5	x	x
CCc1nn(CC(=O)NCCCN2CCN(CC)CC2)c(=O)c2cc3occc3n12	2.3	-22.1	0.8	-3.8	11.0	-3.9	x	x
Cc1ccnc2c1ccc1c(C)ccnc12	102.3*	x	x	x	84.0*	110.6*	85.2*	18.4
O=C(COC(=O)c1ccc2c(c1)OCO2)Nc1nc(-c2ccccc2)cs1	0.5	10.6	-3.3	-12.8	12.2	x	x	x
CCOC(=O)c1c(NC(=S)NCCc2ccccc2)sc2c1CC(C(C)C)OC2 (stereo not drawn)	x	10.0	101.3*	-0.8	51.2*	45.7	3.1	x
Cn1c(C(=O)NCCCN2CCOCC2)cc2c(=O)n(C)c3ccccc3c21	5.4	4.0	2.4	-4.4	0.2	10.9	x	x
Cc1cc(CN2CCCC(CNC(=O)c3ccc(F)cc3)C2)cc(C)c1O (stereo not drawn)	0.2	-12.3	-3.9	48.3	14.0	-1.4	x	x
CCN1CCN(Cc2ccc(NC(=O)c3ccc(C)c(NC(=O)c4cccc(-c5cn[nH]c(=O)c5)c4)c3)cc2C(F)(F)F)CC1	-3.3	26.9	2.5	4.5	83.8*	40.4	46.3*	32.0
Cc1nnnn1/C(=C\c1ccccc1)C(=O)OCC(=O)NC1CCCCC1	-30.3	-3.4	6.0	-35.9	62.4*	24.8	45.0*	45.2*
Cc1cccc2cccnc12	0.8	x	x	x	6.2	-5.8	x	x
C/C(=N\NC(=O)c1cc2ccccc2cc1O)c1cc2ccccc2o1	16.1	-4.2	77.8*	-1.6	54.0*	92.8*	39.6	57.9*
CC(C)c1ccc(-c2csc3ncnc(N4CCN(C)CC4)c23)cc1	11.8	-5.5	-1.1	11.9	58.4*	9.1	57.2*	39.1*
CCCn1c(NC(=O)c2ccc(Br)cc2)nc2ccccc21	17.8	0.7	-4.5	45.9	15.1	x	x	x
O=C(NCCc1ccccc1)c1ccc2c(c1)OCCO2	3.4	-23.4	-1.1	-6.4	84.4*	3.5	85.0*	27.8
O=C(Nc1cccc(Cl)c1)c1cc2c(=O)n3ccccc3nc2s1	-6.2	0.7	1.1	-3.1	55.6*	-20.6	18.1	x
CC1=C(C(=O)OC(C)C)C(c2ccc(Cl)cc2)n2c(s/c(=C\c3ccc(OCC(=O)O)cc3)c2=O)=N1 (stereo not drawn)	x	13.0	18.8	18.6	x	x	x	x
